Holding throughout (format): ADME
The target in data set [1] is T1, UDP-glucuronosyltransferase 2B17 (Homo sapiens, UniProt O75795).
T1 sequence (O75795 whole entry): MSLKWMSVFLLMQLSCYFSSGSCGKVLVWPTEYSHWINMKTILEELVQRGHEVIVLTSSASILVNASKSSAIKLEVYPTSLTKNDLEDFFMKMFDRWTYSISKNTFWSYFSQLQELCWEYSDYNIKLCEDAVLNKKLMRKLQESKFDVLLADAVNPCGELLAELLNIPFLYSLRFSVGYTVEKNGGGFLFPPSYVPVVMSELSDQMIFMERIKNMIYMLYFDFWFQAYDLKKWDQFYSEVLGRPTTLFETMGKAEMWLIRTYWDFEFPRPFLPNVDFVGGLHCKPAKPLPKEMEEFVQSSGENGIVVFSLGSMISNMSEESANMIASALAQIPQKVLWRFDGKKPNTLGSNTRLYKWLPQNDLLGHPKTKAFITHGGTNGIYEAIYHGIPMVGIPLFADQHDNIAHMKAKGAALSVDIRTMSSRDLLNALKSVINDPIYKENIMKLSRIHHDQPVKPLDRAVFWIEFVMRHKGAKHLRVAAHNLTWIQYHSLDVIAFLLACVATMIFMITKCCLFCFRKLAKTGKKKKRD
As to the kind of experiment: Drug metabolism assessed as recombinant human C-terminal His-tagged UGT2B17-mediated 17-epiestriol glucuronide metabolite formation after 15 to 60 mins by HPLC analysis in presence of UDPGA. Particulars: recombinant enzyme.

A short description of data set [2]: Drug metabolism in human intestine microsomes assessed as 16-epiestriol-16-glucuronide formation after 15 to 60 mins by Michaelis-Menten equation analysis in presence of UDPGA. A digest of the protocol:
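Pooled human intestine microsomes (6 donors), 0.5 or 10 µg, with alamethicin at 5% of total protein. Incubated with 50 mM phosphate pH 7.4, 10 mM MgCl₂, 5 mM UDPGA and 10% DMSO for 15–60 min at 37°C. Each glucuronide regioisomer quantified by HPLC, in triplicate, with substrate consumption at or below 10%.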

Data set [3] deals with T2, UDP-glucuronosyltransferase 2B4 (Homo sapiens, UniProt P06133).
T2 sequence (P06133 whole entry): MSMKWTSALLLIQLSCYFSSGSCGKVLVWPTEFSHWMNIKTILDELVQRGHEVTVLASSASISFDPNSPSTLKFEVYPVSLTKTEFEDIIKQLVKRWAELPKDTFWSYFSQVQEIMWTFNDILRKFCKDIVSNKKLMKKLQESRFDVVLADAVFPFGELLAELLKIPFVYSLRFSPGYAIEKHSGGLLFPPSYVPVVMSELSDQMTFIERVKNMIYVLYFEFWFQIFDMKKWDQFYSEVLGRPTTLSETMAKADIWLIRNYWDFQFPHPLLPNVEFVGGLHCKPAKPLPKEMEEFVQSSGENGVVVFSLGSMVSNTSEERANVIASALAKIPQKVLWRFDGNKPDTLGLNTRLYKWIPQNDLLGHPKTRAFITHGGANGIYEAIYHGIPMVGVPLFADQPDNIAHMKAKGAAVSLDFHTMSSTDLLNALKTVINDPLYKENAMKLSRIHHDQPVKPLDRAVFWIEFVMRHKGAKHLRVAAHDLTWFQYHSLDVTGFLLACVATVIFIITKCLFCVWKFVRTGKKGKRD
As to the kind of experiment: Drug metabolism assessed as recombinant human C-terminal His-tagged UGT2B4-mediated estriol-16-glucuronide formation after 15 to 60 mins by Michaelis-Menten equation analysis in presence of UDPGA. Conditions: recombinant enzyme.

The target of data set [4] is T3, UDP-glucuronosyltransferase 2A1 (Homo sapiens, UniProt P0DTE4).
T3 sequence (P0DTE4 whole entry): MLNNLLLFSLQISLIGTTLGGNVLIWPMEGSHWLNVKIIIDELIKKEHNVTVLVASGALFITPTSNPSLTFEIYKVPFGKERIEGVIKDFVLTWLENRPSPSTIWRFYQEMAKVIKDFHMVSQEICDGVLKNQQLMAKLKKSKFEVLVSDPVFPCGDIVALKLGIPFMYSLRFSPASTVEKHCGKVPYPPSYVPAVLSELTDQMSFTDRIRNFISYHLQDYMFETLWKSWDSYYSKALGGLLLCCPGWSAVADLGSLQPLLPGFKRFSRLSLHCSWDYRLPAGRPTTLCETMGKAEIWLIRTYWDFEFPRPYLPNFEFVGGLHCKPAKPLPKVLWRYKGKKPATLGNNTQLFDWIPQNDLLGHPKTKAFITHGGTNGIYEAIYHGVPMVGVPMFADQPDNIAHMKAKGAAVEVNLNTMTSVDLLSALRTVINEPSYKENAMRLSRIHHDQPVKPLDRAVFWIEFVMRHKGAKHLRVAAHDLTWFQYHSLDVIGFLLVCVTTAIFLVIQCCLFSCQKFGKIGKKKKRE
As to the kind of experiment: Drug metabolism assessed as recombinant human C-terminal His-tagged UGT2A1-mediated estriol-16-glucuronide formation after 15 to 60 mins by Michaelis-Menten equation analysis in presence of UDPGA. Particulars: recombinant enzyme.

Data set [5] deals with T4, UDP-glucuronosyltransferase 1A10 (Homo sapiens, UniProt Q9HAW8).
T4 sequence (Q9HAW8 whole entry): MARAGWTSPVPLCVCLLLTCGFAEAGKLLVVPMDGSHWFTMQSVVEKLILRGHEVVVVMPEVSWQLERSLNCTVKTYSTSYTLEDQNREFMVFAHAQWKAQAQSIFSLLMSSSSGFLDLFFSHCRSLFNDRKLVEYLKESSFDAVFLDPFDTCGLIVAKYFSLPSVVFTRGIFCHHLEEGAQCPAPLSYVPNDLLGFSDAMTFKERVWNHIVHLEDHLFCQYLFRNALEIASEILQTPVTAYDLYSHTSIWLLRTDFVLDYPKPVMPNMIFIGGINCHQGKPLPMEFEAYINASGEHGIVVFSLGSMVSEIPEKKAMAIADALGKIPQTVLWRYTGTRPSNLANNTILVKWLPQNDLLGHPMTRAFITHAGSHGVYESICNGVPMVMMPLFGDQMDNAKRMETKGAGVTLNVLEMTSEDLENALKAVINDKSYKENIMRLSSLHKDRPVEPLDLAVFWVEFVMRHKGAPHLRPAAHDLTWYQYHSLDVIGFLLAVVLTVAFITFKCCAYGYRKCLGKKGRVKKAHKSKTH
As to the kind of experiment: Drug metabolism assessed as human UGT1A10-mediated 13-epiestradiol-3-glucuronide formation at 200 uM after 15 to 60 mins by HPLC analysis in presence of UDPGA. Particulars: recombinant enzyme. The method, boiled down:
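Screening at a single substrate concentration of 200 μM, in triplicate. The reaction used 5 or 50 µg of UGT-enriched insect cell membranes in 50 mM phosphate pH 7.4 with 10 mM MgCl₂ and 5 mM UDPGA, 10% final DMSO. Incubation was 15–60 min at 37°C. Perchloric acid stopped the reaction and supernatants were analysed by HPLC. Controls lacked UDPGA. Rates were normalized to relative UGT expression level.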

`C[C@]12CC[C@@H]3c4ccc(O)cc4CC[C@H]3[C@@H]1C[C@@H](O)[C@H]2O`: the Drug metabolism result in data set [1] is reported as “metabolite_not_detected”.

As usually defined, the Km is the concentration of substrate that gives half-maximal velocity. The term Vmax denotes the top rate of the reaction or transport when substrate is in excess. In the case of `C[C@]12CC[C@@H]3c4ccc(O)cc4CC[C@H]3[C@@H]1C[C@H](O)[C@@H]2O` [EPIESTRIOL], in data set [2], the Km turned out to be 43 µM and the Vmax was determined as 1480 pmol/min/mg.

With `C[C@]12CC[C@@H]3c4ccc(O)cc4CC[C@H]3[C@@H]1C[C@@H](O)[C@@H]2O` [ESTRIOL], the Drug metabolism in data set [3] and in data set [4] was 4 pmol/min/mg in each case.

For the compound `C[C@@]12CC[C@@H]3c4ccc(O)cc4CC[C@H]3[C@@H]1CC[C@@H]2O`, the Drug metabolism entry in data set [5] was “metabolite_detected”.

These data come from ChEMBL document CHEMBL3525985, “Regiospecificity and stereospecificity of human UDP-glucuronosyltransferases in the glucuronidation of estriol, 16-epiestriol, 17-epiestriol, and 13-epiestradiol” (Drug Metab Dispos, 2013).
